According to ChEMBL document CHEMBL1921704, “Discovery of N-aryl-2-acylindole human glucagon receptor antagonists” (Bioorg Med Chem Lett, 2011):
Active and inactive are the calls of the source. The rule behind the calls is not given here.

What was measured:
Glucagon receptor [1] = target: T1, Glucagon receptor (Homo sapiens, UniProt P47871); experiment: Displacement of [125I]-glucagon from human glucagon receptor expressed in CHO cells after 4 to 12 hrs by scintillation proximity assay; format: cell-based
In short: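 Scintillation proximity assay on membranes from CHO cells expressing hGCGR, measuring inhibition of ¹²⁵I-labelled glucagon binding. IC50 reported as the average rounded to two significant figures, with standard error of the mean when more than one measurement was made.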

Glucagon receptor [2] = target: T1, Glucagon receptor; experiment: Antagonist activity at human glucagon receptor expressed in CHO cells assessed as inhibition of forskolin/glucagon-induced cAMP production preincubated for 30 mins before glucagon challenge measured after 30 mins using [125I]-cAMP by liquid scintillation counting; format: functional, cell-based
In short: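 Glucagon-induced cAMP production measured in CHO cells transfected with hGCGR. IC50 reported as the average rounded to two significant figures, with SEM when measured more than once.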

[3] = Half life in rat at 1 mg/kg, iv and 2 mg/kg, po; format: ADME, organism-based; conditions: in vivo
In short: (§1)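 Rat PK with dosing at 1 mg/kg IV and 2 mg/kg PO, vehicle DMSO/water/PEG400 15:35:55. Parameters were plasma clearance, Vd, t1/2, dose-normalised PO AUC and Cmax, and %F.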

[4] = Plasma clearance in rat at 1 mg/kg, iv and 2 mg/kg, po; format: ADME, organism-based; in short: as §1
[5] = Oral bioavailability in rat at 2 mg/kg; format: ADME, organism-based; conditions: in vivo; in short: as §1
Rattus norvegicus [6] = experiment: Dose normalised Cmax in rat at 1 mg/kg, iv and 2 mg/kg, po; format: ADME, organism-based; conditions: in vivo; in short: as §1
Rattus norvegicus [7] = experiment: Dose normalised AUC in rat at 2 mg/kg, po; format: ADME, organism-based; design: dose 2 mg/kg, route oral; conditions: in vivo; in short: as §1
[8] = Volume of distribution in rat at 1 mg/kg, iv and 2 mg/kg, po; format: ADME, organism-based; conditions: in vivo; in short: as §1
Mus musculus [9] = experiment: Antidiabetic activity in human glucagon receptor transgenic mouse assessed as inhibition of glucagon-induced glucose excursion at 10 mg/kg, po administered 60 mins after glucagon challenge by glucometry; format: functional, organism-based; design: dose 10 mg/kg; conditions: in the assay text read “60 mins before glucagon challenge” for “60 mins after glucagon challenge”
In short: (§2)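 Oral dosing to mice expressing human glucagon receptor, followed 60 min later by IP glucagon injection. Read-out was the glucagon-induced blood glucose excursion.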

[10] = target: Glucagon-like peptide 1 receptor (Homo sapiens, UniProt P43220); experiment: Antagonist activity at human GLP1 receptor assessed as inhibition of cAMP production; format: functional
Plasma = experiment: Protein binding in Sprague-Dawley rat plasma at 20 mg/kg, po after 2 to 24 hrs; format: ADME, organism-based; design: dose 20 mg/kg, route oral; conditions: in vivo
In short: (§3)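 Radiolabelled analog given orally at 20 mg/kg to Sprague-Dawley rats. Irreversible binding to plasma and liver proteins measured at 2, 6 and 24 h post dose.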

[11] = Half life in dog at 0.5 mg/kg, iv and 2 mg/kg, po; format: ADME, organism-based, Canis lupus familiaris; conditions: in vivo
[12] = Oral bioavailability in dog at 2 mg/kg; format: ADME, organism-based, Canis lupus familiaris; conditions: in vivo
[13] = target: T2, Gastric inhibitory polypeptide receptor (Homo sapiens, UniProt P48546); experiment: Antagonist activity at human GIP receptor assessed as inhibition of cAMP production; format: functional
T2 sequence (P48546 whole entry): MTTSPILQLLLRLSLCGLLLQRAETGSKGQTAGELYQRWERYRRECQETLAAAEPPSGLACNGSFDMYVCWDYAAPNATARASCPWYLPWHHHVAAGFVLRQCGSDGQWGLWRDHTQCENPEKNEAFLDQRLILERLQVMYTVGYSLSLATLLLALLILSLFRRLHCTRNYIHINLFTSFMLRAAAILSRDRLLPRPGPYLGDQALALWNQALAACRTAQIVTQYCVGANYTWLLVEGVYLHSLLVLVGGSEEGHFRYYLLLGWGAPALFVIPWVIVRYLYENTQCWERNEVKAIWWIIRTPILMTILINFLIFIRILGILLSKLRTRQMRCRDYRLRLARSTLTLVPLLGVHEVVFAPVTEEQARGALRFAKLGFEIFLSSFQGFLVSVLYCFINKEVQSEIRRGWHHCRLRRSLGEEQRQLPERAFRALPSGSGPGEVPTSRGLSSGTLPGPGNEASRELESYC

Cytochrome P450 2D6 = Cytochrome P450 2D6 (Homo sapiens, UniProt P10635); experiment: Inhibition of CYP2D6; format: ADME
Canis familiaris [14] = experiment: Dose normalised AUC in dog at 2 mg/kg, po; format: ADME, organism-based, Canis lupus familiaris; design: dose 2 mg/kg, route oral; conditions: in vivo
Mus musculus [15] = experiment: Antidiabetic activity in human glucagon receptor transgenic mouse assessed as inhibition of glucagon-induced glucose excursion at 30 mg/kg, po administered 60 mins after glucagon challenge by glucometry; format: functional, organism-based; design: dose 30 mg/kg; conditions: in the assay text read “60 mins before glucagon challenge” for “60 mins after glucagon challenge”; in short: as §2
Liver = experiment: Protein binding in Sprague-Dawley rat liver at 20 mg/kg, po after 2 to 24 hrs; format: ADME, organism-based; design: dose 20 mg/kg, route oral; conditions: in vivo; in short: as §3
[16] = Chemical stability of the compound in 1:1 mixtures of dioxane and buffered solutions at pH 2 to pH 10 assessed as racemization at 40 degree celsius after 24 hrs by chiral HPLC analysis; format: physicochemical; conditions: buffer, pH 2, 24 h
Liver microsomes [17] = experiment: Stability of the compound in human liver microsomes assessed as racemization at 10 uM after 60 mins by chiral HPLC analysis; format: ADME, Microsome; conditions: 1 h
Mus musculus [18] = experiment: Antidiabetic activity in human glucagon receptor transgenic mouse assessed as inhibition of glucagon-induced glucose excursion at 3 mg/kg, po administered 60 mins after glucagon challenge by glucometry; format: functional, organism-based; design: dose 3 mg/kg; conditions: in the assay text read “60 mins before glucagon challenge” for “60 mins after glucagon challenge”; in short: as §2
Rattus norvegicus [19] = experiment: Toxicity in rat assessed as tolerability at 100 mg/kg/day after 8 days; format: organism-based; conditions: in vivo, 192 h
Cytochrome P450 3A4 = Cytochrome P450 3A4 (Homo sapiens, UniProt P08684); experiment: Inhibition of CYP3A4; format: ADME
[20] = Volume of distribution in dog at 0.5 mg/kg, iv and 2 mg/kg, po; format: ADME, organism-based, Canis lupus familiaris; conditions: in vivo
Cytochrome P450 2C9 = Cytochrome P450 2C9 (Homo sapiens, UniProt P11712); experiment: Inhibition of CYP2C9; format: ADME
[21] = Plasma clearance in dog at 0.5 mg/kg, iv and 2 mg/kg, po; format: ADME, organism-based, Canis lupus familiaris
Mus musculus [22] = experiment: Antidiabetic activity in human glucagon receptor transgenic ob/ob mouse hyperglycemic model assessed as reduction in ambient glucose level at 1 mg/kg, po over 6 hrs period; format: functional, organism-based; design: dose 1 mg/kg
In short: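 Model was transgenic ob/ob/hGCGR diabetic mice. Ambient glucose was followed over 6 h after a single oral dose.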

Liver microsomes [23] = experiment: Protein binding in human liver microsomes at 10 uM after 60 mins; format: ADME, Microsome; conditions: 1 h
In short: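 Tritium-labelled analog incubated with human and rat liver microsomes for 60 min at 37 °C, then irreversible protein binding measured.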

Rattus norvegicus [24] = experiment: Stability of the compound in bile duct cannulated rat assessed as racemization at 2 mg/kg, iv by chiral HPLC analysis; format: ADME, organism-based; design: dose 2 mg/kg, route intravenous; conditions: in vivo
In short: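 Radiolabelled compound given IV at 2 mg/kg to bile-duct-cannulated rats. Excreted parent compound analysed by chiral HPLC for racemization.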

Canis familiaris [25] = experiment: Dose normalised Cmax in dog at 0.5 mg/kg, iv and 2 mg/kg, po; format: ADME, organism-based, Canis lupus familiaris; conditions: in vivo
[26] = Solubility of the compound; format: physicochemical
[27] = Oral bioavailability in rat; format: ADME, organism-based; conditions: in vivo; in short: as §1
[28] = Clearance in rat; format: ADME, organism-based; conditions: in vivo; in short: as §1

T1 sequence (P47871 whole entry): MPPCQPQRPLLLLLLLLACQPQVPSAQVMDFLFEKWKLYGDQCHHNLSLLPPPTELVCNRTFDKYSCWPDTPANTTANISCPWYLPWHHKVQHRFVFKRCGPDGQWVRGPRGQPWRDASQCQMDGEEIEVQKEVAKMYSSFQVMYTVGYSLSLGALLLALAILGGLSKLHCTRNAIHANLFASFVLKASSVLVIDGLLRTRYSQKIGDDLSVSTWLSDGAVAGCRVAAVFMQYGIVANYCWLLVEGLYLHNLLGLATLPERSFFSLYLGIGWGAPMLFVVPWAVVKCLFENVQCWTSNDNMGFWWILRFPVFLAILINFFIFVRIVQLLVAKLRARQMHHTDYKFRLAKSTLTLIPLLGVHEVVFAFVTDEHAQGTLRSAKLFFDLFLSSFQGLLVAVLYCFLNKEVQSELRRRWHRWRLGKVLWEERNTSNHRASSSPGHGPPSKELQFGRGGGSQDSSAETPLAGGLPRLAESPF
Chain of Cytochrome P450 2D6 (P10635 whole entry): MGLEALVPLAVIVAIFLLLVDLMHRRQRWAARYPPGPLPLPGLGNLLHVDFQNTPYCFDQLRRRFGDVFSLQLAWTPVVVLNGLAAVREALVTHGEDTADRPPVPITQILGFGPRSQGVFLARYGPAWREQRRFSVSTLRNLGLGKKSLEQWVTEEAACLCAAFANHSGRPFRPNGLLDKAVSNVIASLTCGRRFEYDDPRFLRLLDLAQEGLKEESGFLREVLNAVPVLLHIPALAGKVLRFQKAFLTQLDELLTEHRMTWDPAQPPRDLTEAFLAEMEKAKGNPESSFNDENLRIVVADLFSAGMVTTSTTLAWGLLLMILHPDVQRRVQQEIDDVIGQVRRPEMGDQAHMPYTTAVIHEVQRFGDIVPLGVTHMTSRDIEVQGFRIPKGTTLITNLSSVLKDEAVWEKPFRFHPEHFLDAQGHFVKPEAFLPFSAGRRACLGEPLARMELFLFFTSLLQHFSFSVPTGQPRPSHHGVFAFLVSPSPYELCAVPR
Chain of Cytochrome P450 2C9 (P11712 whole entry): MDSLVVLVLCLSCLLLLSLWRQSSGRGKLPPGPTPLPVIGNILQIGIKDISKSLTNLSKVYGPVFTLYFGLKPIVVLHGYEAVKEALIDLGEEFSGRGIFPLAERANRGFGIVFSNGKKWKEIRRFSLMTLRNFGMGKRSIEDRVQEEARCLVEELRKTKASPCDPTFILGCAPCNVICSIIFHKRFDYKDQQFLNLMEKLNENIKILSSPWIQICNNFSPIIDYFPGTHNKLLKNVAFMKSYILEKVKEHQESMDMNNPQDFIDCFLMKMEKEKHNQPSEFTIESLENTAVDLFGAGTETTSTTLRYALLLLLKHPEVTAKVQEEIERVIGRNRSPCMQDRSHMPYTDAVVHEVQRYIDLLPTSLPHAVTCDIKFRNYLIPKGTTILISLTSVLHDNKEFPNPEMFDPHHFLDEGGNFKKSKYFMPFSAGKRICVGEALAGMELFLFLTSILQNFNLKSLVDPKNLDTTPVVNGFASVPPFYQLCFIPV
Chain of Cytochrome P450 3A4 (P08684 whole entry): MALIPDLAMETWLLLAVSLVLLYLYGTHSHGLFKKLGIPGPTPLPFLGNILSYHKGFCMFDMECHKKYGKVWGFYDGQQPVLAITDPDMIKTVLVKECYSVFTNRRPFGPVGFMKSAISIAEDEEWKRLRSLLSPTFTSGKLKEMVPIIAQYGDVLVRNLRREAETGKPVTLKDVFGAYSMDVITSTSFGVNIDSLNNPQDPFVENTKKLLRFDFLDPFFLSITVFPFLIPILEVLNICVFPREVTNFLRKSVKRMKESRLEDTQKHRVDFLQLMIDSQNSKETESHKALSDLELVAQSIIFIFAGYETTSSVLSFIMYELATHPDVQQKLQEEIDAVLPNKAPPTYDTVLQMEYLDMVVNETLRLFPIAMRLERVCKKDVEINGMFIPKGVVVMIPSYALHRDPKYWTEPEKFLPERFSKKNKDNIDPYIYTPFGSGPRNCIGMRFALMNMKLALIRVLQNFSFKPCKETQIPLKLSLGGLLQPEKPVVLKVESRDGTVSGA
Chain of Glucagon-like peptide 1 receptor (P43220 whole entry): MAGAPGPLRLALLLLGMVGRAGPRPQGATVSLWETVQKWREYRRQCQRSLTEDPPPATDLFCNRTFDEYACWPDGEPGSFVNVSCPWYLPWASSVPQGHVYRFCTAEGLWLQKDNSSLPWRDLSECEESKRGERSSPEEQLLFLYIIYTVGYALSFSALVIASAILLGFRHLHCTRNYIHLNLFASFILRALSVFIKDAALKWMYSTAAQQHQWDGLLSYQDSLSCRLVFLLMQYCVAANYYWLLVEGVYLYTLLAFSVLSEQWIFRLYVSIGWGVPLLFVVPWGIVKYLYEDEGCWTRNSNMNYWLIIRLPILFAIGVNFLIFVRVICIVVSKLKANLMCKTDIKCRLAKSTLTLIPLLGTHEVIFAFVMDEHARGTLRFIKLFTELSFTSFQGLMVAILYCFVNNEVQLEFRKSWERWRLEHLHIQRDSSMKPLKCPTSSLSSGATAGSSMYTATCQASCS

## CCCC(Cc1ccc(C(=O)NCCC(=O)O)cc1)C(=O)c1cc2cc(Cl)ccc2n1-c1cc(C)cc(C)c1 (single isomer, unassigned)
Glucagon receptor [1]
  IC50: 120 nM

## CCCC(Cc1ccc(C(=O)NCCC(=O)O)cc1)C(=O)c1cc2cc(Cl)ccc2n1-c1cccc(OC(F)(F)F)c1 (single isomer, unassigned)
Glucagon receptor [1]
  IC50: 24 nM
Glucagon receptor [2]
  IC50: 35 nM

## CCCC(Cc1ccc(C(=O)NCCC(=O)O)cc1)C(=O)c1cc2cc(Cl)ccc2n1-c1ccc2cc(OC)ccc2c1 (single isomer, unassigned)
Glucagon receptor [1]
  IC50: 34 nM
Glucagon receptor [2]
  IC50: 95 nM

## CCCC(Cc1ccc(C(=O)NCCC(=O)O)cc1)C(=O)c1cc2cc(Cl)ccc2n1-c1ccc(Cl)c(C(F)(F)F)c1 (single isomer, unassigned)
[3]
  half-life: 1.3 h
[4]
  clearance: 9.2 mL/min/kg
[5]
  bioavailability: 17%
Glucagon receptor [1]
  IC50: 12 nM
Glucagon receptor [2]
  IC50: 17 nM
Rattus norvegicus [6]
  Cmax/dose: 150 nM
Rattus norvegicus [7]
  AUC/dose: 0.52 µM·h
[8]
  Vd: 0.84 L/kg

## CC(C)CC[C@@H](Cc1ccc(C(=O)NCCC(=O)O)cc1)C(=O)c1cc2cc(Cl)ccc2n1-c1cccc(C(F)(F)F)c1
Glucagon receptor [1]
  IC50: 17 nM
Glucagon receptor [2]
  IC50: 36 nM

## CCCC(Cc1ccc(C(=O)NCCC(=O)O)cc1)C(=O)c1cc2cc(Cl)ccc2n1-c1ccc(Cl)cc1 (single isomer, unassigned)
Glucagon receptor [1]
  IC50: 32 nM
Glucagon receptor [2]
  IC50: 100 nM

## CCCCC[C@@H](Cc1ccc(C(=O)NCCC(=O)O)cc1)C(=O)c1cc2cc(Cl)ccc2n1-c1cccc(C(F)(F)F)c1
Mus musculus [9]
  Activity: Active
[3]
  half-life: 1.9 h
[4]
  clearance: 6.8 mL/min/kg
[10]
  IC50: > 10000 nM
Plasma
  PPB: Not Active
[5]
  bioavailability: 33%
Glucagon receptor [1]
  IC50: 10 nM
[11]
  half-life: 2.7 h
[12]
  bioavailability: 60%
[13]
  IC50: 1400 nM
Glucagon receptor [2]
  IC50: 12 nM
Cytochrome P450 2D6
  IC50: > 11000 nM
Rattus norvegicus [6]
  Cmax/dose: 330 nM
Canis familiaris [14]
  AUC/dose: 4.2 µM·h
Mus musculus [15]
  Activity: Active
Liver
  PB: Not Active
Rattus norvegicus [7]
  AUC/dose: 1.46 µM·h
[16]
  Stability: Stable
Liver microsomes [17]
  Stability: Stable
Mus musculus [18]
  Activity: Active
Rattus norvegicus [19]
  Activity: Non-toxic
[8]
  Vd: 0.98 L/kg
Cytochrome P450 3A4
  IC50: > 11000 nM
[20]
  Vd: 0.32 L/kg
Cytochrome P450 2C9
  IC50: > 11000 nM
[21]
  clearance: 3.8 mL/min/kg
Mus musculus [22]
  Activity: Active
Liver microsomes [23]
  PB: Not Active
Rattus norvegicus [24]
  Stability: Stable
Canis familiaris [25]
  Cmax/dose: 840 nM

## Cn1/c(=N\c2ccc(OC(F)(F)F)cc2)n(Cc2ccc(C(=O)Nc3nnn[nH]3)cc2)c2cc(Cl)c(Cl)cc21
[26]
  solubility: Insoluble

## CCC[C@@H](Cc1ccc(C(=O)NCCC(=O)O)cc1)C(=O)c1cc2cc(Cl)ccc2n1-c1cccc(C(F)(F)F)n1
[3]
  half-life: 1.1 h
[4]
  clearance: 24 mL/min/kg
[5]
  bioavailability: 9.1%
Glucagon receptor [1]
  IC50: 9.2 nM
Glucagon receptor [2]
  IC50: 34 nM
Rattus norvegicus [6]
  Cmax/dose: 70 nM
Rattus norvegicus [7]
  AUC/dose: 0.15 µM·h
[8]
  Vd: 0.9 L/kg

## CCCC(Cc1ccc(C(=O)NCCC(=O)O)cc1)C(=O)c1cc2cc(Cl)ccc2n1-c1ccc(C(C)(C)C)cc1 (single isomer, unassigned)
Glucagon receptor [1]
  IC50: 52 nM
Glucagon receptor [2]
  IC50: 52 nM
[27]
  bioavailability: 38%
[28]
  clearance: 4.7 mL/min/kg

## CCCCC[C@@H](Cc1ccc(C(=O)NCCC(=O)O)cc1)C(=O)c1cc2cc(F)ccc2n1-c1cccc(C(F)(F)F)c1
Glucagon receptor [1]
  IC50: 10 nM
Glucagon receptor [2]
  IC50: 20 nM

## CCC[C@H](Cc1ccc(C(=O)NCCC(=O)O)cc1)C(=O)c1cc2cc(Cl)ccc2n1-c1cccc(C(F)(F)F)n1
Glucagon receptor [1]
  IC50: 450 nM

## CCCC(Cc1ccc(C(=O)NCCC(=O)O)cc1)C(=O)c1cc2cc(Cl)ccc2n1-c1cnc2ccccc2c1 (single isomer, unassigned)
Glucagon receptor [1]
  IC50: 58 nM
Glucagon receptor [2]
  IC50: 718 nM
